Laboratory results as given in ChEMBL document CHEMBL2417446, “Atropisomeric 4-phenyl-4H-1,2,4-triazoles as selective glycine transporter 1 inhibitors” (J Med Chem, 2013).
pIC50: −log10 of the molar value. Values after ≈ are worked out from the molar mass of the structure shown. Each block holds one molecule with its values, some of them ahead of it.

Columns and labels:
[1] = biological target: T1, Sodium- and chloride-dependent glycine transporter 1 (Rattus norvegicus, UniProt P28572); assay: Displacement of [3H]glycine from GlyT1 in rat C6 glioma cells incubated for 30 mins prior to substrate addition measured after 10 mins by scintillation counting analysis; type: cell-based
T1 sequence (P28572 whole entry): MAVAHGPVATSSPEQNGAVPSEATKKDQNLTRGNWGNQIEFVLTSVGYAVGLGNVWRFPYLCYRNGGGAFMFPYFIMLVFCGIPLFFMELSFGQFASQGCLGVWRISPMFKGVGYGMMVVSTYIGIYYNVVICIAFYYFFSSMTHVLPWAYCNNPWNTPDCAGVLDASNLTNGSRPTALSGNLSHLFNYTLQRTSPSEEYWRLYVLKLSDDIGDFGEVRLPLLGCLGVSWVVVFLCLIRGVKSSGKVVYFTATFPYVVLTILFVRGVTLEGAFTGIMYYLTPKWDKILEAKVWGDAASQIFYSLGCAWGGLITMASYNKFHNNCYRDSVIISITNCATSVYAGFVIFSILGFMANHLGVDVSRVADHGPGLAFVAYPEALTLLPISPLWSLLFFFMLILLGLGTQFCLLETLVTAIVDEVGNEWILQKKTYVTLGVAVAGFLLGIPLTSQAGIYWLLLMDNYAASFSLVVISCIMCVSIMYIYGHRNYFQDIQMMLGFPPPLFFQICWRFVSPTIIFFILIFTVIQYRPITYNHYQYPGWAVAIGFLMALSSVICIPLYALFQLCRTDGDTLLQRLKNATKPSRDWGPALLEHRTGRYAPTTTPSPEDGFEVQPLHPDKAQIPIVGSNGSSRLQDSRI

[2] = AUC in ddY mouse at 3 mg/kg, po by LC/MS analysis; type: ADME, organism-based; set-up: dose 3 mg/kg, route oral; details: plasma
How it was run: (§1)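 Single dose given iv at 1 mg/kg or po at 3 mg/kg; each value is the mean of n = 3 measurements.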

[3] = Cmax in cynomolgus monkey at 3 mg/kg, po by LC/MS analysis; type: ADME, organism-based, Macaca fascicularis; set-up: dose 3 mg/kg, route oral; details: in vivo; how it was run: as §1
[4] = Half life in cynomolgus monkey at 1 mg/kg, iv by LC/MS analysis; type: ADME, organism-based, Macaca fascicularis; set-up: dose 1 mg/kg, route intravenous; details: in vivo; how it was run: as §1
[5] = Intrinsic clearance in cynomolgus monkey liver microsomes after 30 mins by LC-MS/MS analysis; type: ADME, Macaca fascicularis, Microsome; details: read-out: CLH
How it was run: (§2)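 Liver microsome CLint was run in duplicate.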

[6] = Intrinsic clearance in human liver microsomes after 30 mins by LC-MS/MS analysis; type: ADME, Microsome; details: read-out: CLH; how it was run: as §2
[7] = Aqueous solubility of the compound at pH 6.8 after 20 hrs by HPLC analysis; type: physicochemical; details: buffer; for solubility: pH 6.8, 20 h, 20 h; for solubility at 20 h: pH 6.8
[8] = AUC in cynomolgus monkey at 3 mg/kg, po by LC/MS analysis; type: ADME, organism-based, Macaca fascicularis; set-up: dose 3 mg/kg, route oral; details: plasma; how it was run: as §1
[9] = Lipophilicity, log D of the compound at pH 7.4; type: physicochemical; details: buffer
[10] = Volume of distribution at steady state in cynomolgus monkey at 1 mg/kg, iv by LC/MS analysis; type: ADME, organism-based, Macaca fascicularis; set-up: dose 1 mg/kg, route intravenous; details: in vivo, read-out: Vdss
How it was run: (§3)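 Single intravenous dose as a pharmacokinetic study, with each parameter reported as the mean of n = 3 measurements.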

[11] = Oral bioavailability in cynomolgus monkey at 3 mg/kg by LC/MS analysis; type: ADME, organism-based, Macaca fascicularis; details: in vivo; how it was run: as §1
[12] = Cmax in ddY mouse at 3 mg/kg, po by LC/MS analysis; type: ADME, organism-based; set-up: dose 3 mg/kg, route oral; details: in vivo; how it was run: as §1
[13] = Plasma clearance in ddY mouse at 1 mg/kg, iv by LC/MS analysis; type: ADME, organism-based; set-up: dose 1 mg/kg, route intravenous; how it was run: as §1
[14] = AUC in cynomolgus monkey at 1 mg/kg, iv by LC/MS analysis; type: ADME, organism-based, Macaca fascicularis; set-up: dose 1 mg/kg, route intravenous; details: plasma; how it was run: as §1
[15] = Half life in ddY mouse at 1 mg/kg, iv by LC/MS analysis; type: ADME, organism-based; set-up: dose 1 mg/kg, route intravenous; details: in vivo; how it was run: as §1
[16] = Volume of distribution at steady state in ddY mouse at 1 mg/kg, iv by LC/MS analysis; type: ADME, organism-based; set-up: dose 1 mg/kg, route intravenous; details: in vivo, read-out: Vdss; how it was run: as §3
[17] = Plasma clearance in cynomolgus monkey at 1 mg/kg, iv by LC/MS analysis; type: ADME, organism-based, Macaca fascicularis; set-up: dose 1 mg/kg, route intravenous; how it was run: as §1
[18] = Intrinsic clearance in ddY mouse liver microsomes by LC-MS/MS analysis; type: ADME, Microsome; details: read-out: CLH; how it was run: as §2
[19] = AUC in ddY mouse at 1 mg/kg, iv by LC/MS analysis; type: ADME, organism-based; set-up: dose 1 mg/kg, route intravenous; details: plasma; how it was run: as §1
[20] = Oral bioavailability in ddY mouse at 3 mg/kg by LC/MS analysis; type: ADME, organism-based; details: in vivo; how it was run: as §1
LLC-PK1 = assay: (§4) Apparent permeability from apical to basolateral side in pig LLC-PK1 cells expressing MDR1 after 2 hrs by LC-MS/MS analysis; type: ADME, cell-based, Sus scrofa; details: llc-pk1, 2 h, 2 h
How it was run: (§5)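 Transport in LLC-PK1 cells and in LLC-GA5-COL150 cells (LLC-PK1 transfected with human MDR1). Papp = amount transported divided by initial donor concentration. Efflux ratio compares the Papp of the two directions (BA/AB).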

MDR1 = assay: as §4; type: ADME, cell-based, Sus scrofa; details: LLC-PK1; how it was run: as §5
[21] = Ratio of brain to plasma in ddY mouse at 1 mg/kg, iv by LC-MS analysis; type: ADME, organism-based; set-up: dose 1 mg/kg, route intravenous; details: read-out: BPR
[22] = biological target: T2, Sodium- and chloride-dependent glycine transporter 2 (Rattus norvegicus, UniProt P58295); assay: Displacement of [3H]glycine from GlyT2 in Wistar rat brainstem cells after 10 mins by scintillation counting analysis; type: cell-based
T2 sequence (P58295 whole entry): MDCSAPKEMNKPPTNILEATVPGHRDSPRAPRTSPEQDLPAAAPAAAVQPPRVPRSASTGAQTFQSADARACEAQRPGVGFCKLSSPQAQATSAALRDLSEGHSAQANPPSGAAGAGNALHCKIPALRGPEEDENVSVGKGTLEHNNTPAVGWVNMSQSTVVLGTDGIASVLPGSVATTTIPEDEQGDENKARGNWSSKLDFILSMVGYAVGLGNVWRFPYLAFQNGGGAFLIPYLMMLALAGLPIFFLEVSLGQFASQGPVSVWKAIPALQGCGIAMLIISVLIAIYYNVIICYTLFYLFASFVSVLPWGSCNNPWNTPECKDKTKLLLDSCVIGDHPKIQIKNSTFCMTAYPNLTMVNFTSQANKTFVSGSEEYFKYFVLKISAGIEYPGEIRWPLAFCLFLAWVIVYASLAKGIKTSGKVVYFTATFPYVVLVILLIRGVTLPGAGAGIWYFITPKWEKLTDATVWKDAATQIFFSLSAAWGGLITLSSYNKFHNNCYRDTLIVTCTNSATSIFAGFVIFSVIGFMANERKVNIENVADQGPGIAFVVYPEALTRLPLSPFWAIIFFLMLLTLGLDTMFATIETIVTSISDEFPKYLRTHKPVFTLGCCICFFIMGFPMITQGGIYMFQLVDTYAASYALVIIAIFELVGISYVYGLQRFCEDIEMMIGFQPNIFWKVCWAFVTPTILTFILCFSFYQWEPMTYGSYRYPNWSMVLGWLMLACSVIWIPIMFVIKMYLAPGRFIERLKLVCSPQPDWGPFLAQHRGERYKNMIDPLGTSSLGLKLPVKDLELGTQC

[23] = biological target: T3, Sodium- and chloride-dependent glycine transporter 1 (Rattus norvegicus) (UniProt P28572); details: C6 glioma, 10 uM
T3 sequence (whole entry): T1 sequence (P28572 whole entry)

pIC50 [1]: 5.62
Structure (SMILES): CCc1nnc(-c2ccc(-c3ccccc3)cc2)n1-c1cccc(COC)c1C

pIC50 [1]: 5.66
Structure (SMILES): CCc1nnc(-c2ccc(-c3ccccc3)cc2)n1-c1cccc(Br)c1C

pIC50 [1]: 4.54
Structure (SMILES): CCc1nnc(-c2ccc(-c3ccccc3)cc2)n1-c1cccc(CN(C)C)c1C

pIC50 [1]: 5.59
Structure (SMILES): CCc1nnc(N2CCN(c3ccccc3)CC2)n1-c1ccccc1F

pIC50 [1]: 5.18
Structure (SMILES): CCc1nnc(C2CCN(c3ccccc3)CC2)n1-c1ccccc1F

pIC50 [1]: 5.66
Structure (SMILES): CCc1nnc(-c2ccc(-c3ccccc3)cc2)n1-c1cccc(Cl)c1C

AUC [2]: 235 ng·h/mL
Cmax [3]: 141 ng/mL
half-life [4]: 2.4 h
CLint scaled [5]: 162 mL/min/kg
CLint scaled [6]: 55 mL/min/kg
solubility [7]: 95 µM (≈ 34.7 µg/mL)
AUC [8]: 522 ng·h/mL
logD [9]: 3
Vd [10]: 3.4 L/kg
bioavailability [11]: 23%
Cmax [12]: 319 ng/mL
clearance [13]: 67 mL/min/kg
AUC [14]: 875 ng·h/mL
half-life [15]: 0.22 h
Vd [16]: 1 L/kg
clearance [17]: 21 mL/min/kg
CLint scaled [18]: 787 mL/min/kg
AUC [19]: 248 ng·h/mL
bioavailability [20]: 32%
Papp (LLC-PK1): 35.4 ×10⁻⁶ cm/s
Structure (SMILES): CCc1nnc(-c2ccc(-c3ccccc3)nc2)n1-c1cccc(C#N)c1C (atropisomer R)

solubility at 20 h [7]: 31 µM (≈ 10.7 µg/mL)
Structure (SMILES): CCc1nnc(-c2ccc(-c3ccccc3)nc2)n1-c1ccccc1F

pIC50 [1]: 5.29
Structure (SMILES): CCc1nnc(-c2ccc(-c3ccccc3)cc2)n1-c1cccc(C(=O)OC)c1C

pIC50 [1]: 5.23
Structure (SMILES): Cc1nnc(-c2ccc(-c3ccncc3)cc2)n1-c1ccccc1F

solubility at 20 h [7]: 94 µM (≈ 34.4 µg/mL)
Structure (SMILES): CCc1nnc(-c2ccc(-c3ccccc3)nc2)n1-c1cccc(C#N)c1C (atropisomer S)

solubility at 20 h [7]: < 1 µM
Structure (SMILES): CCc1nnc(-c2ccc(-c3ccccc3)cc2)n1-c1ccccc1F

CLint scaled [6]: 374 mL/min/kg
solubility at 20 h [7]: 5 µM (≈ 1.88 µg/mL)
logD [9]: 4.1
CLint scaled [18]: > 1000 mL/min/kg
Papp A→B at 2 h (MDR1): 25.6 ×10⁻⁶ cm/s
Structure (SMILES): CCc1nnc(-c2ccc(-c3ccccc3)cc2)n1-c1cccc2cnccc12

pIC50 [1]: 5.43
Structure (SMILES): CCc1nnc(N2CCC(c3ccccc3)CC2)n1-c1ccccc1F

pIC50 [1]: 5.55
Structure (SMILES): CCc1nnc(-c2ccc(-c3ccccc3)cc2)n1-c1cccc(CC#N)c1C

solubility [7]: 98 µM (≈ 35.8 µg/mL)
Kp [21]: 0.7
Papp A→B at 2 h (MDR1): 29.6 ×10⁻⁶ cm/s
Structure (SMILES): CCc1nnc(-c2ccc(-c3ccccc3)nc2)n1-c1cccc(C#N)c1C

pIC50 [1]: 5.41
Structure (SMILES): CCc1nnc(-c2ccc(-c3ccccc3)cc2)n1-c1cccc(C(N)=O)c1C

pIC50 [22]: 5.80
pIC50 [1]: 6.07
Structure (SMILES): Cc1nnc(-c2ccc(-c3ccccn3)cc2)n1-c1ccccc1F

pIC50 [1]: 5.51
Structure (SMILES): CCc1nnc(-c2ccc(-c3ccccc3)cc2)n1-c1cccc(N(C)C)c1C

inhibition [23]: 38%
pIC50 [1]: < 5.00
Structure (SMILES): CCc1nnc(-c2ccc(-c3ccccc3)cc2)n1-c1cccc(C(F)(F)F)c1C

CLint scaled [6]: 126 mL/min/kg
solubility at 20 h [7]: < 1 µM
logD [9]: 4.1
CLint scaled [18]: > 1000 mL/min/kg
Papp A→B at 2 h (MDR1): 27.5 ×10⁻⁶ cm/s
Structure (SMILES): CCc1nnc(-c2ccc(-c3ccccc3)cc2)n1-c1cccc(C#N)c1C

pIC50 [1]: 5.15
Structure (SMILES): Cc1nnc(-c2ccc(-c3cccnc3)cc2)n1-c1ccccc1F
